Experimental data: ChEMBL document CHEMBL1122809, “Improved synthesis and antitumor activity of 2-bromo-2'-deoxyadenosine” (1984)

What was measured:
[1] = tested on: L1210; test: Antitumor activity expressed as life span was determined against inoculated L1210 leukemia cells (1*10e5) in mice by 11.3 mg/kg dosage of compound (qd (x 3), for days 1, 4, 7,10,13,16); assay type: functional, Mus musculus
Procedure, shortened: (§1)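 Female mice (~18 g, housed six per cage) received L1210 cells intraperitoneally on day 0. Drug was made fresh and injected at 0.01 mL/g; the stated dose is per injection. Controls received the same volume of 0.154 M NaCl. Survival was followed, with deaths assigned to tumour by necropsy or to drug toxicity by set criteria. Life span is given as mean ± SD.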

[2] = tested on: L1210; test: Antitumor activity expressed as life span was determined against inoculated L1210 leukemia cells (1*10e5) in mice by 22.5 mg/kg dosage of compound (qd (x 3), for days 1, 4, 7); assay type: functional, Mus musculus; procedure, shortened: as §1
[3] = tested on: L1210; test: Antitumor activity expressed as life span was determined against inoculated L1210 leukemia cells (1*10e5) in mice by 45 mg/kg dosage of compound (qd (x 3), for days 1, 4, 7); assay type: functional, Mus musculus; procedure, shortened: as §1
[4] = tested on: L1210; test: Antitumor activity expressed as life span was determined against inoculated L1210 leukemia cells (1*10e5) in mice by 45 mg/kg dosage of compound (qd (x 3), for days 1,5,9); assay type: functional, Mus musculus; procedure, shortened: as §1
[5] = tested on: L1210; test: Antitumor activity expressed as life span was determined against inoculated L1210 leukemia cells (1*10e5) in mice by 5.6 mg/kg dosage of compound (qd (x 3), for days 1, 4, 7); assay type: functional, Mus musculus; procedure, shortened: as §1
[6] = tested on: L1210; test: Antitumor activity expressed as life span was determined against inoculated L1210 leukemia cells (1*10e6) in mice by 11.3 mg/kg dosage of compound (qd (x 3), for days 1, 4, 7); assay type: functional, Mus musculus; procedure, shortened: as §1
[7] = tested on: L1210; test: Antitumor activity expressed as life span was determined against inoculated L1210 leukemia cells (1*10e6) in mice by 110 mg/kg dosage of compound (qd (x 3), for days 1, 4, 7); assay type: functional, Mus musculus; procedure, shortened: as §1
[8] = tested on: L1210; test: Antitumor activity expressed as life span was determined against inoculated L1210 leukemia cells (1*10e6) in mice by 110 mg/kg dosage of compound (qd (x 3), for days 1- 7); assay type: functional, Mus musculus; procedure, shortened: as §1
[9] = tested on: L1210; test: Antitumor activity expressed percentage increase in life span was determined against inoculated L1210 leukemia cells (1*10e5) in mice by 5.6 mg/kg dosage of compound (qd (x 3), for days 1,5,9); assay type: functional; conditions: Mus musculus
Procedure, shortened: (§2)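 L1210 cells were given intraperitoneally to female mice (~18 g). Freshly prepared drug was injected at 0.01 mL/g, dose per injection, and saline-injected controls were run. The end point was duration of survival. ILS was calculated as percent increase in mean life span over controls. Mice surviving 60 days or more counted as long-term survivors, scored as 60 days.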

[10] = tested on: L1210; test: Antitumor activity expressed as life span was determined against inoculated L1210 leukemia cells (1*10e6) in mice by 90 mg/kg dosage of compound (qd (x 3), for days 1- 7); assay type: functional, Mus musculus; procedure, shortened: as §1
[11] = tested on: L1210; test: Antitumor activity expressed as life span was determined against inoculated L1210 leukemia cells (1*10e6) in mice by 180 mg/kg dosage of compound (qd (x 3), for days 1, 4, 7); assay type: functional, Mus musculus; procedure, shortened: as §1
[12] = tested on: L1210; test: Antitumor activity expressed as life span was determined against inoculated L1210 leukemia cells (1*10e6) in mice by 22.5 mg/kg dosage of compound (qd (x 3), for days 1, 4, 7); assay type: functional, Mus musculus; procedure, shortened: as §1
[13] = tested on: L1210; test: Antitumor activity expressed as life span was determined against inoculated L1210 leukemia cells (1*10e6) in mice by 30 mg/kg dosage of compound (qd (x 3), for days 1- 7); assay type: functional, Mus musculus; procedure, shortened: as §1
[14] = tested on: L1210; test: Antitumor activity expressed percentage increase in life span was determined against inoculated L1210 leukemia cells (1*10e5) in mice by 17.3 mg/kg dosage of compound (qd (x 3), for days 1,5,9); assay type: functional; conditions: Mus musculus; procedure, shortened: as §2
[15] = tested on: L1210; test: Antitumor activity expressed percentage increase in life span was determined against inoculated L1210 leukemia cells (1*10e5) in mice by 22.5 mg/kg dosage of compound (qd (x 3), for days 1, 4, 7); assay type: functional; conditions: Mus musculus; procedure, shortened: as §2
[16] = tested on: L1210; test: Antitumor activity expressed percentage increase in life span was determined against inoculated L1210 leukemia cells (1*10e6) in mice by 140 mg/kg dosage of compound (qd (x 3), for days 1, 4, 7); assay type: functional; conditions: Mus musculus; procedure, shortened: as §2
[17] = tested on: M5076; test: Antitumor activity was evaluated by measuring mean life span in tumor (M5076) inoculated mice at 22.5 mg/kg (qd3hx8),days 1,4,7,15,18,21; assay type: functional, Mus musculus
Procedure, shortened: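 Female mice of about 18 g received subcutaneous M5076 implants like those used for serial passage. Drug was prepared just before use and injected at 0.01 mL/g every 3 h (×8) on days 1, 4, 7, 15, 18 and 21, with the dose stated per injection. Controls received 0.154 M NaCl, and groups held 18 mice. Survival and tumor volume were recorded, and %ILS was derived from mean life span.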

[18] = tested on: L1210; test: Antitumor activity expressed percentage increase in life span was determined against inoculated L1210 leukemia cells (1*10e6) in mice by 5.6 mg/kg dosage of compound (qd (x 3), for days 1, 4, 7); assay type: functional; conditions: Mus musculus; procedure, shortened: as §2
[19] = tested on: L1210; test: Antitumor activity expressed percentage increase in life span was determined against inoculated L1210 leukemia cells (1*10e6) in mice by 5.6 mg/kg dosage of compound (qd (x 3), for days 1, 4, 7,10,13,16); assay type: functional; conditions: Mus musculus
[20] = tested on: L1210; test: Antitumor activity expressed percentage increase in life span was determined against inoculated L1210 leukemia cells (1*10e6) in mice by 70 mg/kg dosage of compound (qd (x 3), for days 1, 4, 7); assay type: functional; conditions: Mus musculus
Procedure, shortened: (§3)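 Female mice of about 18 g (BDF1, DBA/2 or C57Bl/6 stocks used) were inoculated intraperitoneally with 1 × 10^6 L1210 cells. Freshly prepared drug was given once daily from about 24 h after inoculation at 0.01 mL/g, with the dose stated per injection. Controls received 0.154 M NaCl, and groups held 6 mice. %ILS was taken from mean survival, with mice alive at 60 days or more counted as 60 days.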

[21] = tested on: L1210; test: Antitumor activity expressed percentage increase in life span was determined against inoculated L1210 leukemia cells (1*10e6) in mice by 70 mg/kg dosage of compound (qd (x 3), for days 1-7); assay type: functional; conditions: Mus musculus; procedure, shortened: as §3
[22] = tested on: L1210; test: Antitumor activity expressed percentage increase in life span was determined against inoculated L1210 leukemia cells (1*10e6) in mice by 90 mg/kg dosage of compound (qd (x 3), for days 1- 7); assay type: functional; conditions: Mus musculus; procedure, shortened: as §3
[23] = tested on: B16 melanoma (mouse); test: Antitumor activity was evaluated by measuring mean life span in tumor (B16 melanoma) inoculated mice at 11.3 mg/kg (qd3hx8),days 1,4,7,10
[24] = tested on: B16 melanoma (mouse); test: Antitumor activity expressed percentage increase in life span was determined against inoculated B16 melanoma in mice by 22.5 mg/kg dosage of compound (qd3hx8), for days 1,4,7,10,13,16
[25] = tested on: L1210; test: Antitumor activity expressed as life span was determined against inoculated L1210 leukemia cells (1*10e5) in mice by 5.6 mg/kg dosage of compound (q 3 h (x 8), for days 1, 4, 7,10,13,16)

SMILES: Nc1nc(Br)nc2c1ncn2[C@H]1C[C@H](O)[C@@H](CO)O1
- Life span [1]: 18.67 days
- Life span [2]: 23.75 days
- Life span [3]: 37.92 days
- Life span [4]: 37.73 days
- Life span [5]: 11.75 days
- Life span [6]: 12.92 days
- Life span [7]: 8.17 days
- Life span [8]: 4.17 days
- ILS at 5.6 mg/kg [9]: 59%
- Life span [10]: 4.83 days
- Life span [11]: 5 days
- Life span [12]: 15 days
- Life span [13]: 7.67 days
- ILS at 17.3 mg/kg [14]: 81%
- ILS at 22.5 mg/kg [15]: 224%
- ILS at 140 mg/kg [16]: 26%
- Life span [17]: 43.33 days
- ILS at 5.6 mg/kg [18]: 75%
- ILS at 5.6 mg/kg [19]: 48%
- ILS at 70 mg/kg [20]: 3%
- ILS at 70 mg/kg [21]: 11%
- ILS at 90 mg/kg [22]: 0%
- Life span [23]: 23.11 days
- ILS at 22.5 mg/kg [24]: 10%
- Life span [25]: 11.83 days
